Assay results reported in ChEMBL document CHEMBL1128283, “Novel modified carboxy terminal fragments of neuropeptide Y with high affinity for Y2-type receptors and potent functional antagonism at a Y1-type receptor” (J Med Chem, 1995).

Key:
[1] = biological target: T1, Neuropeptide Y receptor type 2 (Rattus norvegicus, UniProt Q9ERC0); assay: 50% displacement of specifically bound [3H]NPY2 from rat brain membranes.; assay type: cell membranes, Membrane
T1 sequence (Q9ERC0 whole entry): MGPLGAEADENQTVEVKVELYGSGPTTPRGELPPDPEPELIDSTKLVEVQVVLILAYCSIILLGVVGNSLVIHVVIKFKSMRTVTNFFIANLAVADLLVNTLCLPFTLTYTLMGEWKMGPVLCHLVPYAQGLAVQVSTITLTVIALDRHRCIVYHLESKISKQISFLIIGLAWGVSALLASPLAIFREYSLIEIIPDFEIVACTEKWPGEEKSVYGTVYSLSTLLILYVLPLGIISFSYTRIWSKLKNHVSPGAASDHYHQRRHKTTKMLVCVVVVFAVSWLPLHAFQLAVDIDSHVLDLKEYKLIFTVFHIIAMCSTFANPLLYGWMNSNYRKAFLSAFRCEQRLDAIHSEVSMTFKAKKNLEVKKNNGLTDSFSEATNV

HEL [2] = assay: (§1) Inhibition of NPY1-induced ([Ca2+]) release in HEL cell was determined at 100 nM; assay type: functional, Homo sapiens; parameters: scale not given: the % may be the effect or the level left
Summary of the method: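 HEL cells loaded with fura-2 and kept in suspension; calcium read as the 340/380 nm ratio. Peptide tested at 100 nM, added 30 s before NPY. Agonist activity expressed as percent of the response to 100 nM NPY. Inhibition measured against the 5 nM NPY response.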

HEL [3] = assay: as §1; assay type: functional; conditions: Homo sapiens, read-out: ED50 (the source's name)
HEL [4] = assay: Inhibition of NPY-induced ([Ca2+]) release in HEL cell was determined; assay type: functional, cell-based; conditions: Homo sapiens

Substance | IC50 [1] | Activity (HEL [2]) | also measured
H-INLIYRLRY-NH2 [listing 1 of 2 here] | 37 nM | – | –
H-RHYINLITRQRY-NH2 [listing 1 of 2 here] | – | 0% | –
H-YINPIYRLRY-NH2 [listing 1 of 2 here] | 44 nM | – | –
H-YINLIYRLRY-NH2 | 8 nM | – | EC50 (HEL [3]): 8.8 nM
H-INLIYRLRY-NH2 [listing 2 of 2 here] | – | 33% | –
H-HYINLIYRLRY-NH2 | 12 nM | 100% | –
H-YINPIYRLRY-NH2 [listing 2 of 2 here] | – | – | IC50 (HEL [4]): 100 nM
H-LIYRLRY-NH2 | 400 nM | – | –
H-YINLITRQRY-NH2 | 30000 nM | 0% | –

More lines, main results first:

IC50 [1] | Substance | Activity (HEL [2]) | also measured
12 nM | H-RHYINLIYRLRY-NH2 | 100% | –
1300 nM | H-RHYINLITRQRY-NH2 [listing 2 of 2 here] | – | –
> 100000 nM | H-TRQRY-NH2 | – | –
310 nM | H-NLIYRLRY-NH2 | – | –
174 nM | H-INPIYRLRY-NH2 | – | IC50 (HEL [4]): 9 nM
2950 nM | H-IYRLRY-NH2 | – | –
2100 nM | H-YINLITRLY-NH2 | 0% | –
